# Measurements collected from several papers.
# Lines come from different studies, so protocols differ.
# Target: Serine/threonine-protein kinase NLK (NLK, Homo sapiens, UniProt Q9UBE8)
# One construct used (Q9UBE8 1-527): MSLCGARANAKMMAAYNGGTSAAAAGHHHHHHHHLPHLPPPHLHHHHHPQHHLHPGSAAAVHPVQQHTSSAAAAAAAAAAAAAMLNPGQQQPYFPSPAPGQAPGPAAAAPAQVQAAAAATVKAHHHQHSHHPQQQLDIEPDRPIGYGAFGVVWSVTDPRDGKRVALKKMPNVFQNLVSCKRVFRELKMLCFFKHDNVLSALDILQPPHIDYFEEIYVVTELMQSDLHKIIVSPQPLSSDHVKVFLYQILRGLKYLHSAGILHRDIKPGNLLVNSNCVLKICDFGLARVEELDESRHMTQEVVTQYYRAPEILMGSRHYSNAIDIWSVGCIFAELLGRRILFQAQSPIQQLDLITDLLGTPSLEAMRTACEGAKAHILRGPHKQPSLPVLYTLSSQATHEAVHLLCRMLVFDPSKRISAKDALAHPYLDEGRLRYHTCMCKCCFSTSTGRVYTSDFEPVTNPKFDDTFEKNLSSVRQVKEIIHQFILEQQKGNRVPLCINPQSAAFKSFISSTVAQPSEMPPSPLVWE
SMILES,assay,conditions,remaining binding [%]
N[C@H]1CCN(c2nccc(-c3cnn4ncccc34)n2)C1,binding,1 µM,76
CNC(=O)c1ccc(Nc2ncc(C(F)(F)F)c(NCc3nccnc3N(C)S(C)(=O)=O)n2)cc1,"cell-free assay, competition with immobilised ligand",0.1 µM,100
C[C@@H]1CCN(c2nccc(-c3cnn4ncccc34)n2)C1,binding,1 µM,70
C=CC(=O)N1CCC(C(=O)NCC(=O)N2CCN(c3nc(-c4cnc(N)nc4C(F)F)nc(N4CCOCC4)n3)CC2)CC1,"binding, competition with immobilised ligand",1 µM,94
CN([C@@H]1CCc2c(CC(=O)O)c3cc(S(C)(=O)=O)ccc3n2C1)S(=O)(=O)c1ccc(F)cc1,"cell-free assay, competition with immobilised ligand",1 µM,100
CCN1CCN(Cc2ccc(C(=O)Nc3ccc(C)c(Oc4ccc5c(c4)CC(=O)N5)c3)cc2C(F)(F)F)CC1,"binding, competition with immobilised ligand",1 µM,79
FC(F)(F)Oc1cccc(-c2cnc3ccc(-c4ccncc4)nn23)c1,"cell-free assay, competition with immobilised ligand",5 µM,85
O=C1CCc2cc(Nc3cc(OC4CCOCC4)c([N+](=O)[O-])cc3Cl)ccc2N1,"cell-free assay, competition with immobilised ligand",1 µM,100
Cc1cnn2ncc(-c3ccnc(N(C)C)n3)c2c1,binding,1 µM,100
Cc1c(C(=O)O)cc(-c2ccc(C3CCNCC3)cc2)c2ccc(-c3ccc(C(F)(F)F)cc3)cc12,"binding, competition with immobilised ligand",1 µM,100
Cc1cnc(Nc2ccc(C(=O)N3CCC(N4CCCC4)CC3)cc2)nc1-c1cc2ccccc2s1,"binding, competition with immobilised ligand",1 µM,69
CO[C@@H](C)c1c(Nc2ccc([C@@H](N(C)C(=O)C3CCS(=O)(=O)CC3)C(F)(F)F)cc2)cnc2cc(Cl)nn12,"cell-free assay, competition with immobilised ligand",1 µM,84
COc1cnc(Nc2cccc(S(N)(=O)=O)c2)nc1N1CCN(c2ccccc2)CC1,"binding, competition with immobilised ligand",1 µM,96
C[C@H](c1cccc(C#N)c1)n1cc(Cl)cc(C(N)=O)c1=N,"cell-free assay, competition with immobilised ligand",1 µM,44
c1cnn2ncc(-c3ccnc(N4CCC45COC5)n3)c2c1,binding,1 µM,87
O=C(NCCCN1CCOCC1)c1ccc(Nc2ncc(Cl)c(-c3ccc(Cl)s3)n2)cc1,"binding, competition with immobilised ligand",1 µM,100
CC1CCCN1c1nccc(-c2cnn3ncccc23)n1 (stereo not shown),binding,1 µM,78
Nc1ncc2c(n1)-c1c([nH]c3ccc(C#CC4CC4)cc13)CCCC2,"binding, competition with immobilised ligand",1 µM,85
C[C@@H](c1ccc(-n2cnc3c(N)ncnc32)cc1)N1CCc2nn(C)c(Cc3ccccc3)c2C1=O,"binding, competition with immobilised ligand",0.1 µM,80
O=C(NCC1CCOCC1)c1n[nH]cc1NC(=O)c1c(F)cccc1F,"binding, competition with immobilised ligand",1 µM,85
O=C(c1ccc(Nc2ncc(Cl)c(-c3ccc(Cl)s3)n2)cc1)N1CCC(N2CCCC2)CC1,"binding, competition with immobilised ligand",1 µM,98
CN(c1nccc(-c2cnn3ncccc23)n1)C1CC1,binding,1 µM,77
